Experimental data from ChEMBL document CHEMBL1126550, “Nanomolar-affinity, non-peptide oxytocin receptor antagonists” (J Med Chem, 1993).
pIC50: −log10 of the molar value.

How the values were obtained:
[1] = target: Vasopressin V2 receptor (Rattus norvegicus, UniProt Q00788); test: Inhibition of radioligand [3H]-AVP binding to the vasopressin V2 receptor in rat kidney tissue
Outline: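 [3H]AVP (80–90 Ci/mmol) at 2 nM competed on crude membranes from male rat kidney medulla (V2 sites). Equilibrium 30 min at 30 °C in 100 mM Tris-HCl, 5 mM MgCl2, 0.1% BSA, 50 μM PMSF, 50 μg/mL bacitracin, pH 8.0. Nonspecific binding with 10 μM unlabeled AVP. Glass-fiber filtration. IC50 by linear regression of % inhibition vs log concentration, seven concentrations.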

[2] = target: T1, Oxytocin receptor (Rattus norvegicus, UniProt P70536); test: Inhibition of radioligand [3H]oxytocin binding at the oxytocin (OT) receptor in rat uterine tissue
T1 sequence (P70536 whole entry): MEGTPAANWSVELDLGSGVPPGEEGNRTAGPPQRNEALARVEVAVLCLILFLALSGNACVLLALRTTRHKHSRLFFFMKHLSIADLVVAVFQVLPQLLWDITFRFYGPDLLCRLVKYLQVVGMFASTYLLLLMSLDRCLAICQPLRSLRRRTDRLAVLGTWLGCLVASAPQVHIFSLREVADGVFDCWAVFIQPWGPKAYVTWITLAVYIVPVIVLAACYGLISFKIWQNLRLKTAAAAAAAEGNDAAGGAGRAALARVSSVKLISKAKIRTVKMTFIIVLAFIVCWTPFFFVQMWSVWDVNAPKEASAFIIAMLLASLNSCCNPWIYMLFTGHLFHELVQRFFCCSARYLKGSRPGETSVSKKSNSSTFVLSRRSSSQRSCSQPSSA
Outline: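 Uteri taken from rats given diethylstilbestrol dipropionate (0.3 mg/kg ip, 18–24 h before), crude membranes. 1 nM [3H]OT (30–60 Ci/mmol), equilibrium 60 min at 22 °C in 50 mM Tris-HCl, 5 mM MgCl2, 0.1% BSA, pH 7.4. Nonspecific binding with 1 mM unlabeled OT. Filtered on glass fiber. Initial single-concentration screen, then IC50 from seven concentrations by linear regression.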

[3] = target: Vasopressin V1 receptor (Rattus norvegicus, UniProt P48974+P30560); test: Inhibition of radioligand [3H]AVP binding to the vasopressin V1 receptor in rat liver tissue
Outline: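 Crude membranes from male rat liver (V1 sites) competed with 1 nM [3H]AVP (80–90 Ci/mmol). Equilibrium 30 min, 30 °C, buffer 100 mM Tris-HCl, 5 mM MgCl2, 0.1% BSA, 50 μM PMSF, 50 μg/mL bacitracin, pH 8.0. 10 μM unlabeled AVP for nonspecific binding. Filtration through glass-fiber filters. IC50 from linear regression over seven concentrations.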

Vasopressin V2 receptor, sequence (Q00788 whole entry): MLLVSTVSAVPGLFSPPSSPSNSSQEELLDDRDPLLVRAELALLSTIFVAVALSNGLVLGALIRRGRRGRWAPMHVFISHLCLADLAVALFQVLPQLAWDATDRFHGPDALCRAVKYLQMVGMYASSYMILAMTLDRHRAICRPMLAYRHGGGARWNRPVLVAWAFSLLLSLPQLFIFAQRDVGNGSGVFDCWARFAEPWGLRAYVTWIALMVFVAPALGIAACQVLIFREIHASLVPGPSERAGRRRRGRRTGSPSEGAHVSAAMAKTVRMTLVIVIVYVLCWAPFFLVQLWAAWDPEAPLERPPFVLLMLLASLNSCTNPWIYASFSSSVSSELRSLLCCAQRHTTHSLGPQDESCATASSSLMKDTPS

Row | SMILES | pIC50 [1] | pIC50 [2] | IC50 [3] [µM]
1 | CC1(C)[C@@H]2CC[C@@]1(CS(=O)(=O)N1CCC3(CCc4ccccc43)CC1)[C@@H](N1CCNC1=O)C2 | < 5.52 | 7.00 | > 0.3
2 | CCOC(=O)CCC(=O)N[C@H]1C[C@H]2CC[C@]1(CS(=O)(=O)N1CCC3(CCc4ccccc43)CC1)C2(C)C | 4.89 | 6.62 | 16
3 | CC1(C)[C@@H]2CC[C@@]1(CS(=O)(=O)N1CCC3(CCc4ccccc43)CC1)[C@@H](NC(=O)NC1CN3CCC1CC3)C2 (single isomer, unassigned; isomer B) | 4.96 | 7.43 | 2.1
4 | CC1(C)[C@@H]2CC[C@@]1(CS(=O)(=O)N1CCC3(C=Cc4ccccc43)CC1)[C@@](O)(CCNC(=O)c1ccccn1)C2 | < 6.00 | 6.92 | > 1
5 | CC1(C)[C@@H]2CC[C@@]1(CS(=O)(=O)N1CCC3(CCc4ccccc43)CC1)[C@@H](NC(=O)C(CCS(C)(=O)=O)c1c[nH]cn1)C2 (stereo in doubt) | 5.54 | 7.96 | 1.5
6 | CC1(C)[C@@H]2CC[C@@]1(CS(=O)(=O)N1CCC3(CCc4ccccc43)CC1)[C@@H](NC(=O)[C@H](N)Cc1c[nH]cn1)C2 | 5.26 | 7.35 | 1.5
7 | CC1(C)[C@@H]2CC[C@@]1(CS(=O)(=O)N1CCC3(C=Cc4ccccc43)CC1)[C@@](O)(CNC(=O)Cc1c[nH]cn1)C2 | < 5.52 | 7.35 | > 0.3
8 | CC1(C)[C@@H]2CC[C@@]1(CS(=O)(=O)N1CCC3(CCc4ccccc43)CC1)[C@@H](N1C(=O)NC(Cc3c[nH]cn3)C1=O)C2 (mixture of isomers) | 5.82 | 7.82 | 0.58
9 | CC1NC(=O)N([C@H]2C[C@H]3CC[C@]2(CS(=O)(=O)N2CCC4(CCc5ccccc54)CC2)C3(C)C)C1=O (some centres not stated) | 5.68 | 7.85 | 0.71
10 | CC1(C)[C@@H]2CC[C@@]1(CS(=O)(=O)N1CCC3(CCc4ccccc43)CC1)[C@@H](N1C(=O)NC(Cc3c[nH]cn3)C1=O)C2 (stereo in doubt) | 5.85 | 7.89 | 0.42
11 | CC1(C)[C@@H]2CC[C@@]1(CS(=O)(=O)N1CCC3(CCc4ccccc43)CC1)[C@@H](NC(=O)C(N)CCS(N)(=O)=O)C2 (some centres not stated) | 5.17 | 7.42 | 4
12 | CC1(C)[C@@H]2CC[C@@]1(CS(=O)(=O)N1CCC3(CCc4ccccc43)CC1)[C@@H](NC(=O)Cn1cnnn1)C2 | 5.00 | 6.85 | > 1
13 | CC1(C)[C@@H]2CC[C@@]1(CS(=O)(=O)N1CCC3(CCc4ccccc43)CC1)[C@@H](NC(=O)[C@H](CCC(N)=O)NC(=O)Cc1c[nH]cn1)C2 | 6.09 | 8.66 | 2.3
14 | CC1(C)[C@@H]2CC[C@@]1(CS(=O)(=O)N1CCC3(CCc4ccccc43)CC1)[C@@H](N1C(=O)NC(CCC(N)=O)C1=O)C2 (some centres not stated) | 6.24 | 8.49 | 0.16
15 | CC1(C)[C@@H]2CC[C@@]1(CS(=O)(=O)N1CCC3(CCc4ccccc43)CC1)[C@@H](N1C(=O)NC(=O)C1=O)C2 | 4.80 | 6.74 | 9.2
16 | CC1(C)[C@@H]2CC[C@@]1(CS(=O)(=O)N1CCC3(CCc4ccccc43)CC1)[C@@H](NC(=O)Cc1[nH]cnc1Br)C2 | 4.82 | 6.96 | 8.1
17 | CC(C)[C@H](N)C(=O)NC[C@@]1(O)C[C@H]2CC[C@]1(CS(=O)(=O)N1CCC3(C=Cc4ccccc43)CC1)C2(C)C | 5.31 | 7.37 | 0.29
18 | CC1(C)[C@@H]2CC[C@@]1(CS(=O)(=O)N1CCC3(C=Cc4ccccc43)CC1)[C@@](O)(CNC(=O)C1CCCNC1)C2 (some centres not stated) | 5.29 | 6.96 | > 0.3
19 | CC1(C)[C@@H]2CC[C@@]1(CS(=O)(=O)N1CCC3(CCc4ccccc43)CC1)[C@@H](NC(=O)[C@H](CCC(N)=O)NC(=O)CCN)C2 | 5.74 | 8.20 | 0.49
